According to ChEMBL document CHEMBL1208666, “Novel 6,8-dibromo-4(3H)quinazolinone derivatives of anti-bacterial and anti-fungal activities” (2010):
Converted amounts (≈) assume the structure as drawn. The source made the active and inactive calls. No cut-off for these calls is given here.

How the values were obtained:
Staphylococcus aureus [1] = assay: Antibacterial activity against Staphylococcus aureus after 24 hrs by agar streak dilution method; format: functional
Procedure, shortened: (§1)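 Agar streak dilution on Mueller Hinton agar. Compound stock in DMSO was added in graded amounts to molten sterile agar at 40–50 °C. This was poured 3–4 mm deep and left to solidify. Bacterial suspension of about 10^5 cfu/ml was applied to the serially diluted plates. Plates were incubated at 37 °C for 24 h to read the MIC. Strains were food-poisoning isolates from animal byproducts.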

Listeria monocytogenes [2] = assay: Antibacterial activity against Listeria monocytogenes after 24 hrs by agar streak dilution method; format: functional; procedure, shortened: as §1
Candida albicans [3] = assay: Antifungal activity against Candida albicans after 48 hrs by agar streak dilution method; format: functional
Procedure, shortened: (§2)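 Fungal MIC by agar streak dilution on Sabouraud dextrose agar. Compound stock in DMSO was added in graded amounts to molten sterile medium at 40–50 °C. This was poured 3–4 mm deep and left to solidify. Fungal suspension of about 10^5 cfu/ml was applied to the serially diluted plates. Plates were incubated at 37 °C for 48 h.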

Salmonella typhimurium [4] = assay: Antibacterial activity against Salmonella Typhimurium at 100 ug/ml after 24 hrs by paper disc diffusion technique; format: functional, Salmonella enterica subsp. enterica serovar Typhimurium; settings: Salmonella enterica, read-out: IZ
Procedure, shortened: (§3)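 Paper disc diffusion on Mueller Hinton agar, autoclaved at 120 °C for 30 min. Medium at 40–50 °C was seeded at 1 ml/100 ml with a 10^5 cfu/ml suspension matched to 0.9 McFarland. It was poured 3–4 mm deep, and discs with compound in DMSO were laid on it. Plates were pre-incubated 1 h at room temperature, then 37 °C for 24 h. The inhibition zone was measured.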

Bacillus cereus [5] = assay: Antibacterial activity against Bacillus cereus after 24 hrs by agar streak dilution method; format: functional; procedure, shortened: as §1
Pseudomonas aeruginosa [6] = assay: Antibacterial activity against Pseudomonas aeruginosa after 24 hrs by agar streak dilution method; format: functional; procedure, shortened: as §1
Listeria monocytogenes [7] = assay: Antibacterial activity against Listeria monocytogenes at 100 ug/ml after 24 hrs by paper disc diffusion technique; format: functional; settings: read-out: IZ; procedure, shortened: as §3
Salmonella typhimurium [8] = assay: Antibacterial activity against Salmonella Typhimurium after 24 hrs by agar streak dilution method; format: functional, Salmonella enterica subsp. enterica serovar Typhimurium; settings: Salmonella enterica; procedure, shortened: as §1
Escherichia coli [9] = assay: Antibacterial activity against Escherichia coli O157 at 100 ug/ml after 24 hrs by paper disc diffusion technique; format: functional; settings: O157, 24 h, read-out: IZ
Staphylococcus aureus [10] = assay: Antibacterial activity against Staphylococcus aureus at 100 ug/ml after 24 hrs by paper disc diffusion technique; format: functional; settings: read-out: IZ; procedure, shortened: as §3
Aspergillus flavus [11] = assay: Antifungal activity against Aspergillus flavus after 48 hrs by agar streak dilution method; format: functional; procedure, shortened: as §2
Aspergillus flavus [12] = assay: Antifungal activity against Aspergillus flavus at 100 ug/ml after 48 hrs by paper disc diffusion technique; format: functional; settings: for zone of inhibition at 100 µg/mL: read-out: IZ
Procedure, shortened: (§4)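 Paper disc diffusion on Sabouraud dextrose agar, autoclaved at 120 °C for 30 min. Medium at 40–50 °C was seeded at 1 ml/100 ml with a 10^5 cfu/ml fungal suspension matched to 0.9 McFarland. It was poured 3–4 mm deep, and compound discs in DMSO were applied. Plates were pre-incubated 1 h at room temperature, then 28 °C for 48 h. The inhibition zone was recorded.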

Pseudomonas aeruginosa [13] = assay: Antibacterial activity against Pseudomonas aeruginosa at 100 ug/ml after 24 hrs by paper disc diffusion technique; format: functional; settings: read-out: IZ; procedure, shortened: as §3
Escherichia coli [14] = assay: Antibacterial activity against Escherichia coli O157 after 24 hrs by agar streak dilution method; format: functional; settings: O157, 24 h
Bacillus cereus [15] = assay: Antibacterial activity against Bacillus cereus at 100 ug/ml after 24 hrs by paper disc diffusion technique; format: functional; settings: read-out: IZ; procedure, shortened: as §3
Candida albicans [16] = assay: Antifungal activity against Candida albicans at 100 ug/ml after 48 hrs by paper disc diffusion technique; format: functional; settings: for zone of inhibition at 100 µg/mL: read-out: IZ; procedure, shortened: as §4

| Structure (SMILES) | MIC (Staphylococcus aureus [1]) [µg/mL] | MIC (Listeria monocytogenes [2]) [µg/mL] | MIC (Candida albicans [3]) [µg/mL] | zone of inhibition at 100 µg/mL (Salmonella typhimurium [4]) [mm] | MIC (Bacillus cereus [5]) [µg/mL] | MIC (Pseudomonas aeruginosa [6]) [µg/mL] | zone of inhibition at 100 µg/mL (Listeria monocytogenes [7]) [mm] | MIC (Salmonella typhimurium [8]) [µg/mL] | zone of inhibition at 100 µg/mL (Escherichia coli [9]) [mm] | zone of inhibition at 100 µg/mL (Staphylococcus aureus [10]) [mm] | MIC (Aspergillus flavus [11]) [µg/mL] | zone of inhibition at 100 µg/mL (Aspergillus flavus [12]) [mm] | zone of inhibition at 100 µg/mL (Pseudomonas aeruginosa [13]) [mm] | MIC (Escherichia coli [14]) [µg/mL] | zone of inhibition at 100 µg/mL (Bacillus cereus [15]) [mm] | zone of inhibition at 100 µg/mL (Candida albicans [16]) [mm] | inhibition zone (IZ) (Aspergillus flavus [12]) | inhibition zone (IZ) (Candida albicans [16]) |
| --- | --- | --- | --- | --- | --- | --- | --- | --- | --- | --- | --- | --- | --- | --- | --- | --- | --- | --- |
| O=C(N/N=C/c1ccc(Cl)c(Cl)c1)c1ccc(-n2c(-c3ccccc3)nc3c(Br)cc(Br)cc3c2=O)cc1 | 25 (≈ 37.2 µM) | 25 (≈ 37.2 µM) | 25 (≈ 37.2 µM) | 11 | 1.56 (≈ 2.32 µM) | 25 (≈ 37.2 µM) | 13 | 50 (≈ 74.5 µM) | 14 | 14 | 19 (≈ 28.3 µM) | 12 | 14 | 25 (≈ 37.2 µM) | 17 | 11 | – | – |
| O=C(N/N=C/c1ccco1)c1ccc(-n2c(-c3ccccc3)nc3c(Br)cc(Br)cc3c2=O)cc1 | 20 (≈ 33.8 µM) | > 50 | 25 (≈ 42.2 µM) | 16 | 50 (≈ 84.4 µM) | > 50 | 11 | 5 (≈ 8.44 µM) | 9 | 13 | – | – | 8 | > 50 | 12 | 12 | inactive | – |
| Cc1ccc(C2SCC(=O)N2NC(=O)c2ccc(-n3c(-c4ccccc4)nc4c(Br)cc(Br)cc4c3=O)cc2)cc1 (stereo unspecified) | > 50 | 50 (≈ 72.4 µM) | 30 (≈ 43.5 µM) | 15 | 50 (≈ 72.4 µM) | 10.1 (≈ 14.6 µM) | 10 | 7 (≈ 10.1 µM) | 9 | 10 | 12.5 (≈ 18.1 µM) | 16 | 16 | > 50 | 9 | 10 | – | – |
| O=C(NN1C(=O)c2ccccc2C1=O)c1ccc(-n2c(-c3ccccc3)nc3c(Br)cc(Br)cc3c2=O)cc1 | > 50 | > 50 | 50 (≈ 77.6 µM) | 11 | 5.5 (≈ 8.54 µM) | > 50 | 10 | > 50 | 11 | 10 | 0.39 (≈ 0.605 µM) | 25 | 11 | 50 (≈ 77.6 µM) | 16 | 9 | – | – |
| Cc1cc(C)n(C(=O)c2ccc(-n3c(-c4ccccc4)nc4c(Br)cc(Br)cc4c3=O)cc2)n1 | 50 (≈ 86.5 µM) | 12.5 (≈ 21.6 µM) | 50 (≈ 86.5 µM) | 14 | 25 (≈ 43.2 µM) | 30 (≈ 51.9 µM) | 15 | 20 (≈ 34.6 µM) | – | 10 | – | – | 12 | – | 13 | 9 | inactive | – |
| O=C(NN1C(=O)C=CC1=O)c1ccc(-n2c(-c3ccccc3)nc3c(Br)cc(Br)cc3c2=O)cc1 | > 50 | > 50 | 25 (≈ 42.1 µM) | 17 | 50 (≈ 84.1 µM) | > 50 | 11 | 2.9 (≈ 4.88 µM) | 9 | 9 | 4.5 (≈ 7.57 µM) | 17 | 11 | > 50 | 9 | 10 | – | – |
| CCOC(=O)c1ccc(-n2c(-c3ccccc3)nc3c(Br)cc(Br)cc3c2=O)cc1 | 1.56 (≈ 2.95 µM) | 25 (≈ 47.3 µM) | – | 16 | 50 (≈ 94.7 µM) | 50 (≈ 94.7 µM) | 14 | 3.12 (≈ 5.92 µM) | 11 | 17 | 25 (≈ 47.3 µM) | 10 | 12 | 50 (≈ 94.7 µM) | 9 | – | – | inactive |
| OC(Cn1cncn1)(Cn1cncn1)c1ccc(F)cc1F [FLUCONAZOLE] | – | – | 1.56 (≈ 5.09 µM) | – | – | – | – | – | – | – | 0.78 (≈ 2.55 µM) | 22 | – | – | – | 18 | – | – |
| O=C(NN1C(=O)CCC1=O)c1ccc(-n2c(-c3ccccc3)nc3c(Br)cc(Br)cc3c2=O)cc1 | > 50 | 50 (≈ 83.9 µM) | – | 18 | > 50 | > 50 | 12 | 1.7 (≈ 2.85 µM) | 9 | 9 | 3.5 (≈ 5.87 µM) | 17 | 11 | > 50 | 9 | – | – | inactive |
| CC1=NN(C(=O)c2ccc(-n3c(-c4ccccc4)nc4c(Br)cc(Br)cc4c3=O)cc2)C(=O)C1 | 40 (≈ 68.9 µM) | 6 (≈ 10.3 µM) | 50 (≈ 86.2 µM) | 14 | > 50 | 50 (≈ 86.2 µM) | 16 | 30 (≈ 51.7 µM) | – | 11 | 2.5 (≈ 4.31 µM) | 20 | 12 | – | 11 | 9 | – | – |
| O=C(N/N=C/c1ccc2ccccc2c1)c1ccc(-n2c(-c3ccccc3)nc3c(Br)cc(Br)cc3c2=O)cc1 | 25 (≈ 38.3 µM) | 3.12 (≈ 4.79 µM) | 25 (≈ 38.3 µM) | 12 | 50 (≈ 76.6 µM) | 25 (≈ 38.3 µM) | 16 | 50 (≈ 76.6 µM) | 13 | 14 | 0.39 (≈ 0.598 µM) | 26 | 13 | 25 (≈ 38.3 µM) | 12 | 13 | – | – |
